Source: article PMC5377441 (International Journal for Parasitology: Drugs and Drug …, 2017)
Read-outs that look alike come from different tables or passages of the source. Marks after values point to notes of the source that are not given here. One block for each compound: values may come before it.

What was measured:
[1] = test system: H. polygyrus; test: In vitro drug uptake and elimination by H. polygyrus; assay type: in vitro ADME, Heligmosomoides polygyrus
[2] = test system: T. muris; test: In vitro drug uptake and elimination by T. muris; assay type: in vitro ADME, Trichuris muris; settings: 24 h
[3] = test system: adult H. polygyrus; test: In vitro drug activity against adult H. polygyrus, phenotypic readout; assay type: cell-based, Heligmosomoides polygyrus; settings: 200 μM, 72 h
Summary of the method: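 Adult H. polygyrus were dissected from NMRI mice from ten days post-infection onward. Four worms per drug were incubated in 2 ml at 200 μM for 72 h, with DMSO-matched worms as controls. Motility, transparency and morphology were scored from 3 (normal) to 0 (highly impaired or dead). Runs were done in duplicate and repeated once.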

[4] = assay type: in vivo, NMRI mice; settings: for albendazole in small intestinal mucosa / albendazole in stomach content: intraperitoneal 100 mg/kg, 2 h
[5] = test system: H. polygyrus; test: Uptake of albendazole and its metabolites by H. polygyrus in vivo; design: species or system Heligmosomoides polygyrus in NMRI mice; settings: for albendazole in worms: oral 100 mg/kg, average
Summary of the method: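 Female NMRI mice were infected by oral gavage with 80 H. polygyrus L3. Groups received 100 mg/kg albendazole, albendazole after 50 mg/kg ABT given 16 h earlier, or albendazole sulfoxide, orally or intraperitoneally. Four mice per time point were killed at 2, 5 or 8 h (intraperitoneal groups at 2 h only). Worms were recovered, and drug was quantified by HPLC-UV/vis and reported per ten worms.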

[6] = assay type: in vivo, C57BL/10 mice
[7] = test system: T. muris; test: Drug uptake by T. muris in vivo; design: species or system Trichuris muris in C57BL/10 mice; settings: in vivo
[8] = test system: H. polygyrus; settings: oral 100 mg/kg, ref Unpublished data, 100 mg/kg, cited from earlier work
[9] = test system: adult T. muris; settings: incubation at >600 μM, 72 h; ref Keiser et al., 2012; cited from earlier work
[10] = test system: T. muris; settings: oral 300 mg/kg; ref Keiser et al., 2013; cited from earlier work
[11] = test system: hookworm infections; settings: single oral dosage; ref Keiser and Utzinger, 2008; cited from earlier work
[12] = test system: trichuriasis; settings: ref Keiser and Utzinger, 2008; cited from earlier work

albendazole sulfoxide detected in worms ([1]; incubation 5 to 100 μM, 24 h, range or mean over the concentrations): 15 nmol/10 worms
albendazole sulfone detected in worms ([1]; incubation 5 to 100 μM, 24 h, range, mean or maximum over the concentrations): 33 nmol/10 worms
ABZSO2 in worms ([1]; incubation at 5 μM, 24 h): 33 ± 10 nmol/10 worms
ABZSO in medium ([1]; incubation at 5 μM, 24 h): 0.2 ± 0.1 µM
ABZSO in worms ([1]; incubation at 5 μM, 24 h): 19 ± 10 nmol/10 worms
ABZSO2 in worms ([1]; incubation at 10 μM, 24 h): 51 ± 23 nmol/10 worms
ABZSO in medium ([1]; incubation at 10 μM, 24 h): 0.2 ± 0.1 µM
ABZSO in worms ([1]; incubation at 10 μM, 24 h): 19 ± 3 nmol/10 worms
ABZSO2 in worms ([1]; incubation at 25 μM, 24 h): 23 ± 8 nmol/10 worms
ABZSO in medium ([1]; incubation at 25 μM, 24 h): 0.4 ± 0.0 µM
ABZSO in worms ([1]; incubation at 25 μM, 24 h): 13 ± 11 nmol/10 worms
ABZSO2 in worms ([1]; incubation at 50 μM, 24 h): 30 ± 20 nmol/10 worms
ABZSO in medium ([1]; incubation at 50 μM, 24 h): 0.3 ± 0.0 µM
ABZSO in worms ([1]; incubation at 50 μM, 24 h): 9 ± 5 nmol/10 worms
ABZSO2 in worms ([1]; incubation at 75 μM, 24 h): 31 ± 8 nmol/10 worms
ABZSO in medium ([1]; incubation at 75 μM, 24 h): 0.3 ± 0.0 µM
ABZSO in worms ([1]; incubation at 75 μM, 24 h): 16 ± 11 nmol/10 worms
ABZSO2 in worms ([1]; incubation at 100 μM, 24 h): 33 ± 21 nmol/10 worms
ABZSO in medium ([1]; incubation at 100 μM, 24 h): 0.2 ± 0.0 µM
ABZSO in worms ([1]; incubation at 100 μM, 24 h): 16 ± 8 nmol/10 worms
albendazole in the parasite and the culture medium ([2]; incubation 5-100 μM): neither detected
albendazole sulfoxide in the parasite and the culture medium ([2]; incubation 5-100 μM): neither detected
ABZSO2 in worms ([2]; incubation at 5 μM): 122 ± 45 nmol/10 worms
ABZSO2 in worms ([2]; incubation at 10 μM): 185 ± 55 nmol/10 worms
ABZSO2 in worms ([2]; incubation at 25 μM): 421 ± 171 nmol/10 worms
ABZSO2 in worms ([2]; incubation at 50 μM): 780 ± 258 nmol/10 worms
ABZSO2 in worms ([2]; incubation at 75 μM): 1127 ± 451 nmol/10 worms
ABZSO2 in worms ([2]; incubation at 100 μM): 1348 ± 447 nmol/10 worms
SMILES: CCCS(=O)(=O)c1ccc2nc(NC(=O)OC)[nH]c2c1 [Albendazole sulfone, albendazole sulfone]
Drug effect (reduction of parasite viability) [3]: 40% [200 μM]
Drug effect (reduction of parasite viability) ([3]; listed as albendazole sulfone): 40%

SMILES: CCC[S+]([O-])c1ccc2[nH]c(NC(=O)OC)nc2c1 (centres unmarked) [Albendazole sulfoxide, albendazole sulfoxide]
albendazole in the culture medium ([1]; incubation 5 to 100 μM, 24 h): Neither albendazole nor albendazole sulfone could be quantified
albendazole sulfone in the culture medium ([1]; incubation 5 to 100 μM, 24 h): Neither albendazole nor albendazole sulfone could be quantified
Drug effect (reduction of parasite viability) [3]: 60% [200 μM]
Drug effect (reduction of parasite viability) ([3]; listed as albendazole sulfoxide): 60%
albendazole in small intestinal mucosa [4]: no albendazole was detected
albendazole in stomach content [4]: no albendazole was detected
albendazole sulfoxide in plasma, compared to the albendazole treatment ([4]; oral 100 mg/kg, 5 h): 5.2 fold
albendazole sulfoxide in the mucosa of the small intestine ([4]; oral 100 mg/kg, 5 h): 137 µmol/g
albendazole sulfoxide in the mucosa of the small intestine ([4]; oral 100 mg/kg, other time points (2 and 8 h)): below 27 μmol/g
albendazole in worms [5]: No albendazole was detected

albendazole sulfone in the culture medium ([1]; incubation 5 to 100 μM, 24 h): could not be quantified
ABZ in worms ([1]; incubation at 5 μM, 24 h): 13 ± 6 nmol/10 worms
ABZ in worms ([1]; incubation at 10 μM, 24 h): 16 ± 5 nmol/10 worms
ABZ in worms ([1]; incubation at 25 μM, 24 h): 5 ± 8 nmol/10 worms
ABZ in worms ([1]; incubation at 50 μM, 24 h): 28 ± 4 nmol/10 worms
albendazole in worms, plateau ([1]; incubation at 50 μM, longer than 8 h): 29 nmol/10 worms
ABZ in worms ([1]; incubation at 75 μM, 24 h): 55 ± 49 nmol/10 worms
ABZ in worms ([1]; incubation at 100 μM, 24 h): 10 ± 21 nmol/10 worms
albendazole sulfone in the culture medium ([2]; incubation 5 to 100 μM): not detected
ABZ in worms ([2]; incubation at 5 μM): 94 ± 44 nmol/10 worms
ABZ in worms ([2]; incubation at 10 μM): 176 ± 83 nmol/10 worms
ABZ in worms ([2]; incubation at 25 μM): 263 ± 173 nmol/10 worms
ABZ in worms ([2]; incubation at 50 μM): 551 ± 528 nmol/10 worms
ABZ in worms ([2]; incubation at 75 μM): 598 ± 336 nmol/10 worms
ABZ in worms ([2]; incubation at 100 μM): 641 ± 467 nmol/10 worms
albendazole in small intestinal mucosa [4]: not found
albendazole in stomach content [4]: 2217 µmol/g
albendazole in the mucosa ([4]; oral 100 mg/kg, 8 h): 13 µmol/g
albendazole in large intestine content ([4]; oral 100 mg/kg, end of the decrease over time (2-8 h)): 99 µmol/g
albendazole in large intestine content ([4]; oral 100 mg/kg, start of the decrease over time (2-8 h)): 462 µmol/g
albendazole quantity in worms, maximum ([5]; in vivo, 100 mg/kg): up to 10 nmol per ten H. polygyrus
albendazole in worms [5]: 6.2 nmol/10 worms
albendazole in stomach content ([6]; intraperitoneal 100 mg/kg, 2 h): 139 µmol/g
albendazole in the mucosa of the large intestine ([6]; intraperitoneal 100 mg/kg, 2 h): 8 µmol/g
albendazole in small intestine content ([6]; oral 100 mg/kg, 5 and 8 h): around 5 μmol/g
albendazole in large intestinal content ([6]; oral 100 mg/kg, 2 h): 208 µmol/g
albendazole in small intestine content ([6]; oral 100 mg/kg, 2 h): 394 µmol/g
albendazole in the mucosa of the small intestine ([6]; oral 100 mg/kg, 2 h): 5 µmol/g
albendazole in large intestinal content ([6]; oral 100 mg/kg, 5 h): 57 µmol/g
albendazole in large intestinal content ([6]; oral 100 mg/kg, 8 h): 16 µmol/g
albendazole in stomach content ([6]; oral 100 mg/kg, average between 2 and 8 h): 114 µmol/g
drug quantity in worms, maximum [7]: up to 31 nmol per ten T. muris
SMILES: CCCSc1ccc2nc(NC(=O)OC)[nH]c2c1 [Albendazole, albendazole]
Drug effect (reduction of parasite viability) [3]: 50% [200 μM]
Drug effect (reduction of parasite viability) ([3]; listed as albendazole): 50%
Worm burden reduction [8]: 100% [100 mg/kg] ^a
Worm burden reduction ([8]; listed as albendazole): 100%
Drug effect [9]: <50% ^b
Worm burden reduction [10]: 42% [300 mg/kg] ^c
cure rate [11]: 72%
cure rate [12]: below 36%
